# Results from ChEMBL document CHEMBL1165958, “Compounds from Acorus tatarinowii: determination of absolute configuration by quantum computations and cAMP regulation activity” (J Nat Prod, 2010).
# Activity calls are given as the source filed them. The calls are words filed in the database; no cut-off is given here.
# Species on record: Mus musculus
# Assay: Induction of cAMP level in mouse NIE115 cells at 50 uM after 30 mins by Alphascreen cAMP assay
# Type: functional, cell-based
# How it was run: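 N1E-115 neuroblastoma cells exposed to each test compound at 50 µM. Intracellular cAMP measured by AlphaScreen and read out as counts per second (cps). Values reported as means with standard error of the mean. Significance marked at p < 0.05, 0.01 and 0.001.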
row,Compound,Activity
1,COc1cc(OC)c(OC)cc1/C=C\C=O,Active
2,C/C=C\c1cc(OC)c(OC)cc1OC,inactive
3,COc1cc(OC)c(OC)cc1C=O,Active
4,C[C@H]1CC[C@H]2C(C)(C)C(=O)[C@@]3(C)C[C@@H](O)[C@@]12C3,inactive
5,COc1cc(OC)c(C(c2cc(OC)c(OC)cc2OC)[C@@H](C)O)cc1OC,Active
6,COc1cc(OC)c(OC)cc1CC(C)=O,Active
7,CC1=CC[C@@]2(CC1=O)[C@H](C(C)C)[C@H](O)C[C@@H]2C,inactive
8,CCC(=O)c1cc(OC)c(OC)cc1OC,Active
9,COc1cc(OC)c(C(=O)C(C)=O)cc1OC,Active
10,COc1ccc(CC(C)=O)cc1OC,inactive
11,CC(=O)O[C@@H]1C[C@H](C)[C@@]2(CC=C(C)C(=O)C2)[C@@H]1C(C)C,inactive
12,CC1=CC[C@@]2(CC1=O)[C@@H](C(C)C)C(=O)C[C@@H]2C,inactive
13,C=C1CC[C@@H]2[C@@](O)(C1)[C@H](C(C)C)CC[C@@]2(C)O,inactive
14,C/C=C/c1cc(OC)c(OC)cc1OC,inactive
15,C/C=C\c1ccc(OC)c(OC)c1,inactive
16,CC1=CC[C@]2(CC1=O)[C@@H](C)CC(=O)[C@H]2C(C)C,inactive
